Drawing on ChEMBL document CHEMBL1821635, “Synthesis and evaluation of aliphatic-chain hydroxamates capped with osthole derivatives as histone deacetylase inhibitors” (Eur J Med Chem, 2011), this text covers GI50, IC50 and inhibition for 13 molecules.

Activity calls are given as the source filed them. The rule behind the calls is not given here.

Test [1] in a line: Antiproliferative activity against human Hep3B cells after 48 hrs by SRB assay. The format is functional, Hep 3B2. The method, boiled down: (§1)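 Cells seeded in medium with 5% FBS; after 24 h a T0 set fixed with 10% TCA. Compound or vehicle (0.1% DMSO) added for 48 h, then fixed with 10% TCA, stained with 0.4% SRB in 1% acetic acid, bound dye solubilized in 10 mM Trizma base, absorbance at 515 nm. GI50 = concentration halving net protein increase versus control, from [1−(Tx−T0)/(C−T0)]×100%.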
(Sulforhodamine B stains cellular protein and so reports cell mass.)

The next test concerns the target Histone deacetylase. The test is described as follows: Inhibition of HDAC from human HeLa nuclear extract using Boc-Lys(Ac)-AMC as substrate incubated 30 mins before substrate addition measured after 30 mins post substrate addition by fluorescence assay. It is filed as protein assay.
For a further test, the system named is A549. The test is described as follows: Antiproliferative activity against human A549 cells after 48 hrs by SRB assay. The format is functional. The procedure, abridged:
as §1

The subject of the next test is PC-3. The test is described as follows: Antiproliferative activity against human PC3 cells after 48 hrs by SRB assay. It is filed as functional. The method, boiled down:
as §1

In test [2] the target is T1, Protein deacetylase HDAC6 (Homo sapiens, UniProt Q9UBN7).
T1 sequence (Q9UBN7 whole entry): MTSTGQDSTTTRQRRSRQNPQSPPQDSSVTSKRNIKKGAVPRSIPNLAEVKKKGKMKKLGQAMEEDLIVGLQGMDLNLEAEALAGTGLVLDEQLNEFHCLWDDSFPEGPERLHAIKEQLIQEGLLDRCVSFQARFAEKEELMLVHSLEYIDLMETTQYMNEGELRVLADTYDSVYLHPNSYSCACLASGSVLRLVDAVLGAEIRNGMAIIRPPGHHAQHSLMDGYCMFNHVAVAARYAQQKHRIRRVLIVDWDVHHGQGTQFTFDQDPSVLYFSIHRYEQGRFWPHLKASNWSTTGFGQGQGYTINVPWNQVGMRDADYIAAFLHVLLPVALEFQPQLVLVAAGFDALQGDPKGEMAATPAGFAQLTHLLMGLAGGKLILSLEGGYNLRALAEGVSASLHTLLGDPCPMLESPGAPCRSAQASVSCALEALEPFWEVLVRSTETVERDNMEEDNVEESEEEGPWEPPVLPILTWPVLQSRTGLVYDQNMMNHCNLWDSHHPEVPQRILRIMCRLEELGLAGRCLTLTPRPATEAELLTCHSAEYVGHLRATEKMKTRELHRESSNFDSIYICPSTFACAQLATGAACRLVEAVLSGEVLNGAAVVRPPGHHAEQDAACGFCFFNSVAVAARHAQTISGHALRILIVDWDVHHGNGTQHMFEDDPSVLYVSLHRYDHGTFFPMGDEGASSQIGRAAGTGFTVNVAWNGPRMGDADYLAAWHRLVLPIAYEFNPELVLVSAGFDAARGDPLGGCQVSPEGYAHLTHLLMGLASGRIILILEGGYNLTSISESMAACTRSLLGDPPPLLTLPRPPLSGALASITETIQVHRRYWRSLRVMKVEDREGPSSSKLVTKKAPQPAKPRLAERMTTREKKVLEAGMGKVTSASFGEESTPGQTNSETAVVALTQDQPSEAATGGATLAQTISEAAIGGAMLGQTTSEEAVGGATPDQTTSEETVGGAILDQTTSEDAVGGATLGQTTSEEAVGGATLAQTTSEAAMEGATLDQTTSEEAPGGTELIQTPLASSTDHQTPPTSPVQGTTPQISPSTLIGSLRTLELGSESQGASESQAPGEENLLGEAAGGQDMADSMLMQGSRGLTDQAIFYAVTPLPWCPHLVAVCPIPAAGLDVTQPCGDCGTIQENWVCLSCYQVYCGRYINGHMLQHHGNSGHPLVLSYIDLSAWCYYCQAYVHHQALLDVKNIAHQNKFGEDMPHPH
The test is described as follows: Inhibition of HDAC6 using Boc-Lys(Ac)-AMC as substrate incubated 30 mins before substrate addition measured after 30 mins post substrate addition by fluorescence assay.

The next test has as its target T2, Histone deacetylase 8 (Homo sapiens, UniProt Q9BY41).
T2 sequence (Q9BY41 whole entry): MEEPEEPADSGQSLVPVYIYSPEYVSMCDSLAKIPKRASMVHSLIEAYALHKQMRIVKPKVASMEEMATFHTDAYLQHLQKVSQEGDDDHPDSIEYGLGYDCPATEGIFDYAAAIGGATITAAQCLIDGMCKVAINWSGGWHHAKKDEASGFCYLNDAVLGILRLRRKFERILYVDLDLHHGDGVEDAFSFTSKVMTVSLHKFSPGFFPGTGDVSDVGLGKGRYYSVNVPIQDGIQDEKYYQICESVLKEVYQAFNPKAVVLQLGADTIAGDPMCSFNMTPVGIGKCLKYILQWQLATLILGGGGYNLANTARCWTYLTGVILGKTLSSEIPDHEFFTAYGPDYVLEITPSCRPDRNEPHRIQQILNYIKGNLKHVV
The test is described as follows: Inhibition of human HDAC8 using Boc-Lys(TFA)-AMC as substrate incubated 30 mins before substrate addition measured after 30 mins post substrate addition by fluorescence assay.

A further test addresses Histone deacetylase 4 (Homo sapiens, UniProt P56524). The test is described as follows: Inhibition of HDAC4 using Boc-Lys(TFA)-AMC as substrate incubated 30 mins before substrate addition measured after 30 mins post substrate addition by fluorescence assay.
The next test has as its target Histone deacetylase 1 (Homo sapiens, UniProt Q13547). The test is described as follows: Inhibition of HDAC1 using KI-177 as substrate incubated 30 mins before substrate addition measured after 30 mins post substrate addition by fluorescence assay.
Test [3] concerns the target T3, Histone deacetylase (Homo sapiens) (UniProt Q13547+O15379+Q9UBN7+Q92769+Q9UQL6+Q8WUI4+Q9BY41+Q96DB2+P56524+Q9UKV0+Q969S8). The test is described as follows: Inhibition of HDAC in human prostate cancer cells assessed as induction of hyperacetylation of histone H3 after 16 hrs by SDS-PAGE and Western blot analysis. The format is cell-based. The conditions noted are these: Cancer cell lines. The procedure, abridged: (§2)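 Cells exposed to inhibitor at […] for 16 h. Whole-cell lysates made in ice-cold Tris pH 7.4 buffer with Triton X-100, protease and phosphatase inhibitors, run on 13% SDS-PAGE gels. Western blot for acetylated histone H3 (polyclonal) or acetylated alpha-tubulin (monoclonal), beta-actin as loading control, HRP secondary, ECL detection.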

For test [4], the target named is T3, Histone deacetylase (Homo sapiens). The test is described as follows: Inhibition of HDAC in human prostate cancer cells assessed as induction of hyperacetylation of alpha-tubulin after 16 hrs by SDS-PAGE and Western blot analysis. The format is cell-based. The note with it: Cancer cell lines. The procedure, abridged:
as §2
A general note: In western blotting, separated proteins are transferred to a membrane and probed.

Chain of Histone deacetylase 4 (P56524 whole entry): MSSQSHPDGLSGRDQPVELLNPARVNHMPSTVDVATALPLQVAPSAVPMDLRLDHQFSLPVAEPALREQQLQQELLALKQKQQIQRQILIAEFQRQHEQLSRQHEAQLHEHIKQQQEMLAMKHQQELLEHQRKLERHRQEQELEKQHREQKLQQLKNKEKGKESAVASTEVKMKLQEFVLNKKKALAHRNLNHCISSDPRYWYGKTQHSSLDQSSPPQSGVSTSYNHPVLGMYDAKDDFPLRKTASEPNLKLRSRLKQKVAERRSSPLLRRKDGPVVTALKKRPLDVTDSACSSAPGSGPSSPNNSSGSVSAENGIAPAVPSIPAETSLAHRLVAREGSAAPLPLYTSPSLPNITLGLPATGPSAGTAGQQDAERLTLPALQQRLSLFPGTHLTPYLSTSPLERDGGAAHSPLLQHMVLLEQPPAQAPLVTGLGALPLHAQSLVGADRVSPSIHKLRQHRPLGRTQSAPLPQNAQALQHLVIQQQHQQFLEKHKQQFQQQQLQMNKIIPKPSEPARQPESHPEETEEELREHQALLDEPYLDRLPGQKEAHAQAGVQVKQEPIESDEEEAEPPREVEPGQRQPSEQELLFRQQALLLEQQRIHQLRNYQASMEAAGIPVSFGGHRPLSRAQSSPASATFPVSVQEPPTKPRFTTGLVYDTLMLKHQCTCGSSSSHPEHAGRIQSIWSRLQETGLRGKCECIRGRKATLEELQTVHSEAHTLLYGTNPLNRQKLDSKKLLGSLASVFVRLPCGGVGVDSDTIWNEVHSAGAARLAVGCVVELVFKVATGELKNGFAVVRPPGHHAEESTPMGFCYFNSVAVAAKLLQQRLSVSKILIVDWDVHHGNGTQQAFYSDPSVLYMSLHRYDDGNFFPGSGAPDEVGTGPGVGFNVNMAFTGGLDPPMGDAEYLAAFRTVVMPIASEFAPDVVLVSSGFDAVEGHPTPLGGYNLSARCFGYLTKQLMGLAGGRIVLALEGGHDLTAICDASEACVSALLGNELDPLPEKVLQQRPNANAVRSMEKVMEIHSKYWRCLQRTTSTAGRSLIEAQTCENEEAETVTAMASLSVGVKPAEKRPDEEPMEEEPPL
Chain of Histone deacetylase 1 (Q13547 whole entry): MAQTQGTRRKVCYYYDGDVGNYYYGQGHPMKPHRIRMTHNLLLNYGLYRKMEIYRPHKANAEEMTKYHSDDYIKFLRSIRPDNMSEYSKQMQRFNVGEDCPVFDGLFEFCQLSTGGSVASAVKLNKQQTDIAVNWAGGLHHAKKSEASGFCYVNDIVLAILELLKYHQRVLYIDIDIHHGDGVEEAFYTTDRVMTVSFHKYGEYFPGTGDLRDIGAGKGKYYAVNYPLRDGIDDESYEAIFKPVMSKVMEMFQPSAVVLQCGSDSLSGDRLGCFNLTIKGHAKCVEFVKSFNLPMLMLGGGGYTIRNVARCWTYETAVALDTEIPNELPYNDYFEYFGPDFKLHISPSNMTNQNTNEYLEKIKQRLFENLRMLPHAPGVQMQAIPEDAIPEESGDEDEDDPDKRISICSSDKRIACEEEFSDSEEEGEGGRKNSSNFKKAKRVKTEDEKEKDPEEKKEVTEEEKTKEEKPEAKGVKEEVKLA

Consider `CC(C)CCc1c(OCCCCCCCC(=O)NO)ccc2ccc(=O)oc12`, for which the concentration for 50% growth inhibition (GI50) in [1] (Homo sapiens, Hep3B, 48 h) was 3580 nM; in the test with A549 (Homo sapiens, A549, 48 h), 2190 nM. On Histone deacetylase, this molecule displayed an IC50 of 39 nM.
Regarding `CC(C)CCc1c(OCCCCC(=O)NO)ccc(CCC(=O)NO)c1O`, the concentration for 50% growth inhibition (GI50) in test [1] (Homo sapiens, Hep3B, 48 h) turned out to be 14100 nM; in the test on A549 (Homo sapiens, A549, 48 h), 10000 nM; in the test with PC-3 (Homo sapiens, PC-3, 48 h), 14400 nM. On Histone deacetylase, this molecule showed an IC50 of 426.3 nM.
On the same counts, the results for `CC(C)CCc1c(OCCCCC(=O)NO)ccc2c1OC(=O)CC2` are greater than 30000 nM, greater than 30000 nM, greater than 30000 nM and 711.6 nM.
On the same counts, the results for `CC(C)CCc1c(OCCCCCC(=O)NO)ccc2c1OC(=O)CC2` are greater than 30000 nM, greater than 30000 nM, greater than 30000 nM and 425.5 nM.
On to `CC(C)CCc1c(OCCCCCCCC(=O)NO)ccc(CCC(=O)NO)c1O`, for which the IC50 in test [2] is 14.2 nM; against Histone deacetylase, 28.9 nM; against Histone deacetylase 8, 279 nM; on Histone deacetylase 4, greater than 10000 nM; against Histone deacetylase 1, 41.5 nM. Further, the GI50 in [1] (Homo sapiens, Hep3B, 48 h) stood at 1270 nM; with A549 (Homo sapiens, A549, 48 h), 2670 nM; in the test on PC-3 (Homo sapiens, PC-3, 48 h), 1730 nM.
As for `CC(C)CCc1c(OCCCCCCC(=O)NO)ccc2ccc(=O)oc12`, the IC50 was 15.2 nM in test [2]; 22.2 nM on Histone deacetylase; 553 nM at Histone deacetylase 8; greater than 10000 nM against Histone deacetylase 4; 32.3 nM against Histone deacetylase 1. Further, the GI50 in test [1] (Homo sapiens, Hep3B, 48 h) came to 750 nM; with A549 (Homo sapiens, A549, 48 h), 660 nM. In addition, the inhibition result in test [3] and in test [4] was “Dose-dependent effect” throughout.
`CC(C)CCc1c(OCCCCC(=O)NO)ccc2ccc(=O)oc12`: the GI50 in test [1] (Homo sapiens, Hep3B, 48 h) is 1310 nM; in the test on A549 (Homo sapiens, A549, 48 h) it was 2760 nM; in the test on PC-3 (Homo sapiens, PC-3, 48 h) it was 1940 nM. In addition, the IC50 against Histone deacetylase turned out to be 523.2 nM.
As for `O=C(CCCCCCC(=O)Nc1ccccc1)NO` [VORINOSTAT], the values for the concentration for 50% growth inhibition (GI50) (in test [1]; in the test on A549; in the test with PC-3) were 1210 nM, 790 nM and 1020 nM, respectively.
Consider `CC(C)CCc1c(OCCCCCCCC(=O)NO)ccc2c1OC(=O)CC2`, for which the GI50 in test [1] (Homo sapiens, Hep3B, 48 h) was greater than 30000 nM; in the test on A549 (Homo sapiens, A549, 48 h), greater than 30000 nM; with PC-3 (Homo sapiens, PC-3, 48 h), greater than 30000 nM. Besides, on Histone deacetylase, the half-maximal inhibitory concentration (IC50) is recorded as 111.7 nM.
As to `CC(C)CCc1c(OCCCCCCC(=O)NO)ccc(CCC(=O)NO)c1O`, the 50% inhibitory concentration (IC50) in test [2] was 15.9 nM; at Histone deacetylase it was 24.6 nM; on Histone deacetylase 8, 268 nM; against Histone deacetylase 4, greater than 10000 nM; against Histone deacetylase 1 it was 42.9 nM. Besides, the GI50 in test [1] (Homo sapiens, Hep3B, 48 h) came out at 4720 nM; with A549 (Homo sapiens, A549, 48 h), 6160 nM; with PC-3 (Homo sapiens, PC-3, 48 h), 4730 nM. The inhibition entry in test [3] and in test [4] was “inactive” in each case.
Take `CC(C)CCc1c(OCCCCCC(=O)NO)ccc(CCC(=O)NO)c1O`: the 50% growth inhibitory concentration (GI50) was 1980 nM in test [1] (Homo sapiens, Hep3B, 48 h); 5410 nM with A549 (Homo sapiens, A549, 48 h); 2520 nM with PC-3 (Homo sapiens, PC-3, 48 h). Moreover, the IC50 at Histone deacetylase is 209.9 nM.
As for `CC(C)CCc1c(OCCCCCC(=O)NO)ccc2ccc(=O)oc12`, the concentration for 50% growth inhibition (GI50) in test [1] (Homo sapiens, Hep3B, 48 h) was determined as 800 nM; in the test with A549 (Homo sapiens, A549, 48 h), 870 nM. Moreover, the IC50 at Histone deacetylase is reported as 128.2 nM.
Turning to `CC(C)CCc1c(OCCCCCCC(=O)NO)ccc2c1OC(=O)CC2`, the IC50 in test [2] is 40 nM; against Histone deacetylase, 23.7 nM; at Histone deacetylase 8 it was 1080 nM; against Histone deacetylase 4 it was greater than 10000 nM; against Histone deacetylase 1, 52.7 nM. For the same molecule, the GI50 was greater than 30000 nM in test [1] (Homo sapiens, Hep3B, 48 h); greater than 30000 nM in the test on A549 (Homo sapiens, A549, 48 h); greater than 30000 nM in the test with PC-3 (Homo sapiens, PC-3, 48 h).

As usually defined, the GI50 is the concentration that inhibits growth by half. Low values mean greater sensitivity of the cells, high ones lower sensitivity of the cells. By IC50 is commonly meant the concentration needed to halve the response being measured.
